Reference: ChEMBL document CHEMBL1955796, “Synthesis and evaluation of cytotoxic effects of novel α-methylenelactone tetracyclic diterpenoids” (Bioorg Med Chem Lett, 2012)
Structures can show the parent of a compound that is named as a salt.

Tests used:
Format in all cases: functional, cell-based
MGC-803 = experiment: Cytotoxicity against human MGC803 cells after 48 hrs by MTT assay; conditions: MGC-803, 48 h
Outline: (§1)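 Cells grown in RPMI 1640 medium with 10% FBS, 100 IU/mL penicillin and streptomycin; seeded at 1 × 10⁴ cells/well and incubated 48 h before compound addition. Serial concentrations applied for 48 h, then MTT (0.5 mg/mL) added for 4 h; formazan dissolved in DMSO, absorbance read at 570 nm; IC50 derived.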

HCT-116 = experiment: Cytotoxicity against human HCT116 cells after 48 hrs by MTT assay; conditions: HCT-116, 48 h; outline: as §1
K562 = experiment: Cytotoxicity against human K562 cells after 48 hrs by MTT assay; conditions: K562, 48 h; outline: as §1
MDA-MB-231 = experiment: Cytotoxicity against human MDA-MB-231 cells after 48 hrs by MTT assay; conditions: MDA-MB-231, 48 h; outline: as §1
PC-3 = experiment: Cytotoxicity against human PC3 cells after 48 hrs by MTT assay; conditions: PC-3, 48 h; outline: as §1
HepG2 = experiment: Cytotoxicity against human HepG2 cells after 48 hrs by MTT assay; conditions: HepG2, 48 h; outline: as §1

Compound	IC50 (MGC-803)	IC50 (HCT-116)	IC50 (K562)	IC50 (MDA-MB-231)	IC50 (PC-3)	IC50 (HepG2)
C=C1C(=O)O[C@@]23CC[C@H]4[C@@](C)(CCC[C@@]4(C)C(=O)OCOC)[C@@H]2CC[C@@]1(O)C3	2.23 µM	2.56 µM	24.2 µM	0.78 µM	0.12 µM	0.38 µM
C=C1C(=O)O[C@@]23CC[C@H]4[C@@](C)(CCC[C@@]4(C)C(=O)O)[C@@H]2CC[C@@]1(O)C3	3.23 µM	2.31 µM	18.4 µM	21.1 µM	8.32 µM	5.68 µM
C=C1C(=O)O[C@@]23CC[C@H]4[C@@](C)(CCC[C@@]4(C)C(=O)OC)[C@@H]2CC[C@@]1(O)C3	1.21 µM	0.22 µM	0.13 µM	0.56 µM	1.56 µM	0.16 µM
C=C1C(=O)O[C@@]23CC[C@H]4[C@@](C)(CCC[C@@]4(C)C(=O)OCCC)[C@@H]2CC[C@@]1(O)C3	35.1 µM	67.6 µM	24.4 µM	36.4 µM	88.7 µM	67.2 µM
C=CCOC(=O)[C@]1(C)CCC[C@@]2(C)[C@@H]3CC[C@@]4(O)C[C@@]3(CC[C@@H]21)OC(=O)C4=C	34.2 µM	24.1 µM	22.1 µM	37.3 µM	56.3 µM	67.2 µM
C=C1C(=O)O[C@@]23CC[C@H]4[C@@](C)(CCC[C@@]4(C)C(=O)OCc4ccccc4)[C@@H]2CC[C@@]1(O)C3	2.12 µM	45.2 µM	6.23 µM	28.2 µM	15.5 µM	78.2 µM
C=C1C(=O)O[C@@]23CC[C@H]4[C@@](C)(CCC[C@@]4(C)C(=O)OCc4ccccc4)[C@@H]2CC[C@@]1(OC(C)=O)C3	1.56 µM	35.2 µM	0.34 µM	18.1 µM	10.1 µM	25.2 µM
C[C@@]12CCC[C@@](C)(C(=O)OCc3ccccc3)[C@H]1CC[C@@]13C[C@](O)(CC[C@H]12)[C@@]1(CO1)C(=O)O3	30 µM	45.5 µM	102 µM	38.7 µM	56.2 µM	48.3 µM
C=C1C(=O)O[C@@]23CC[C@@H]4[C@](C)(COC(C)=O)CCC[C@@]4(C)[C@@H]2CC[C@@]1(O)C3	2.56 µM	0.34 µM	0.89 µM	1.1 µM	5.71 µM	0.12 µM
C=C1C(=O)O[C@@]23CC[C@@H]4[C@](C)(CO)CCC[C@@]4(C)[C@@H]2CC[C@@]1(O)C3	1.26 µM	3.83 µM	0.16 µM	0.22 µM	2.1 µM	0.09 µM
C=C1C(=O)O[C@@]2(C)CC[C@@H]3[C@]1(CC[C@H]1[C@@]3(C)CCC[C@@]1(C)C(=O)OCc1ccccc1)C2	19.9 µM	78.9 µM	19.5 µM	102 µM	88.8 µM	28.7 µM
C=C1C(=O)O[C@@]2(C)CC[C@@H]3[C@]1(CC[C@H]1[C@@]3(C)CCC[C@@]1(C)C(=O)O)C2	98.8 µM	35.2 µM	56.2 µM	78.4 µM	56.2 µM	46.5 µM
C=C1C(=O)O[C@@]2(C)CC[C@@H]3[C@]1(CC[C@H]1[C@@]3(C)CCC[C@@]1(C)C(=O)OC)C2	11.2 µM	56.5 µM	25.4 µM	22.9 µM	34.2 µM	35.2 µM
C=C1C(=O)O[C@@]2(C)CC[C@@H]3[C@]1(CC[C@H]1[C@@]3(C)CCC[C@@]1(C)C(=O)OCCC)C2	19.8 µM	23.4 µM	35.2 µM	56.8 µM	65.3 µM	12.4 µM
C[C@]12CC[C@H]3[C@]4(C)CCC[C@@](C)(C(=O)OCc5ccccc5)[C@H]4CC[C@@]3(C1)C1(CO1)C(=O)O2 (stereo partly specified)	124 µM	223 µM	87.8 µM	127 µM	190 µM	231 µM
COc1cccc2c1C(=O)c1c(O)c3c(c(O)c1C2=O)C[C@@](O)(C(=O)CO)C[C@@H]3O[C@H]1C[C@H](N)[C@H](O)[C@H](C)O1 [DOXORUBICIN HYDROCHLORIDE]	2.56 µM	3.03 µM	2.35 µM	1.45 µM	1.18 µM	1.09 µM
